The experiment addresses Prostaglandin E2 receptor EP4 subtype (Homo sapiens, UniProt P35408). Nature of the experiment: Binding affinity towards EP4 receptor expressed in HEK293 ebna cells recombinantly expressing the corresponding human prostanoid cDNAs. In a few lines:
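Competition binding used membrane preparations, not intact cells, from HEK293ebna cells expressing each recombinant human prostanoid receptor cDNA.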

Broadly, the Ki is a dissociation constant, usually derived from enzyme kinetics or from competition with a known ligand.

Chain of Prostaglandin E2 receptor EP4 subtype (P35408 whole entry): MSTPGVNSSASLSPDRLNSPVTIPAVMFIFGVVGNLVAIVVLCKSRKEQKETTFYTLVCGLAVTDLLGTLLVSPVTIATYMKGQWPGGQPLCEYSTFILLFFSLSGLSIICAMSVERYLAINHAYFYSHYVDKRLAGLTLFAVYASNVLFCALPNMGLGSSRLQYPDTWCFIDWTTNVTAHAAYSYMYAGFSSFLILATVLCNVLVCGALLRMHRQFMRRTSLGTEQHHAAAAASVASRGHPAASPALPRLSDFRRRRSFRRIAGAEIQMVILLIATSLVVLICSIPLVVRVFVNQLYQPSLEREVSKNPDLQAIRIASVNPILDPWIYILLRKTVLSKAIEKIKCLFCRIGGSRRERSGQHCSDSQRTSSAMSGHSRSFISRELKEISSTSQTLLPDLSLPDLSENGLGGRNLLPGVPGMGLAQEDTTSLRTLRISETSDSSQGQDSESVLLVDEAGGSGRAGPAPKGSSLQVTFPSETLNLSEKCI

Take `O=C1CC[C@H](/C=C/[C@H](O)Cc2ccccc2)N1CCCCCCc1nnn[nH]1`: the Ki came out at 2.5 nM.
